An excerpt weighted towards active compounds, which were near 2.5% of everything screened.
B2AR ag = human beta-2 adrenergic receptor agonism by FAP | AID 504454 | Am2.2-beta2AR cells, FAP receptor internalization, flow cytometry | P07550 | response, % (test concentration not listed) | 0.43% of 340,000 active;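 active means response above a set limit, near 3 SD of response in nonfluorescent compounds, cut at about 42% in these data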
Target sequence (P07550 whole entry, looked up): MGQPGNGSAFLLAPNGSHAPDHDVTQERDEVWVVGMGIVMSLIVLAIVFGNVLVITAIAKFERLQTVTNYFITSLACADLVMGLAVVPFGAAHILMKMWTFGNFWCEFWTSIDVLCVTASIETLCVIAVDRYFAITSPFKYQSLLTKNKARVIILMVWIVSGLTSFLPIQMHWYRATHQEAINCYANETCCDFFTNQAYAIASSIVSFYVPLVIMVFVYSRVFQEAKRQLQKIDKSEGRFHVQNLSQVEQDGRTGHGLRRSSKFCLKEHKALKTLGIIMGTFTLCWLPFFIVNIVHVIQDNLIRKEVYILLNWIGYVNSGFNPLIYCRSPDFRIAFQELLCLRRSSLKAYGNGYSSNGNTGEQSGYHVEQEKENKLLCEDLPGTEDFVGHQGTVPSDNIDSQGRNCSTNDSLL
GRK2 inh = inhibitors of human GRK2 displacing RNA aptamer; inhibition of aptamer binding, % at 10 µM; 0.59% of 330,000 active; bead flow cytometry, FAM-aptamer displacement from GRK2; AID 488847;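 active means inhibition of aptamer binding above 40%, roughly 3 SD of noise, on plates passing a quality check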;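 further: median bead fluorescence of bound FAM aptamer so fluorescent compounds give negative values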
SENP1 FRET inh = SENP1 (human) catalytic domain inhibition; Q9P0U3; recombinant SENP1 catalytic domain, CyPet-SUMO1-YPet FRET cleavage; inhibition, % at 10 µM; 0.21% of 360,000 active;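 active means inhibition at least 30% at 10 µM, raw YFP signal under a set limit, fluorescence ratio 0.5 to 1.5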;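 further: 0% = enzyme with DMSO and 100% = no enzyme wells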
Target sequence (Q9P0U3 419-644 limits assumed): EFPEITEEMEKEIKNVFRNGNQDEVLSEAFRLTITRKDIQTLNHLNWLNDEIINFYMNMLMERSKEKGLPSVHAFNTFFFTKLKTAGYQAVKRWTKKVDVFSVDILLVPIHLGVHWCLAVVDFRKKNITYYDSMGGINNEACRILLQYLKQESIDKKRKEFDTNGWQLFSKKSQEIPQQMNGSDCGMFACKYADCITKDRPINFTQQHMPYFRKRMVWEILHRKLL
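Test system: hSENP1 catalytic domain, recombinant; Amount: 20 pM final SENP1 enzyme; Medium: Tris pH 8 buffer plus EDTA, NaCl, BME, BSA, NP40, catalase; Schedule: 50 min enzyme reaction, room temperature, light-protected; Technique: FRET fluorescence in CFP and YFP emission channels; Controls: no-enzyme wells low, DMSO-plus-enzyme wells high control.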
NadD inh = NadD (S. aureus) enzyme inhibition; purified NadD enzyme, colorimetric absorbance read-out; inhibition, % at 20 µM; 0.78% of 360,000 active; AID 602399; in the data active means inhibition above about 26%
ABHD5-PLIN5 inh = ABHD5-PLIN5 protein interaction inhibition; 0.78% of 360,000 active; Split G. princeps luciferase complementation, luminescence, 4 h; inhibition, % at 4 µM; Q00G26+Q8WTS1;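 active means inhibition above the mean inhibition across every tested compound plus 3 SD, cut at about 22% in these data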;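 further: 0% = DMSO only wells and the 100% control is not disclosed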
NadD conf = NadD (S. aureus) inhibition, single concentration confirmation; 13% of 2,000 active; AID 624309; shares compounds with NadD inh; inhibition, % at 20 µM; purified S. aureus NadD, colorimetric enzyme assay; in the data active means inhibition mostly above about 42%, no sharp cut-off; inactive means mostly below about 42%
An asterisk follows results filed as active.

What do the screens show for `CC(=O)N1c2ccccc2S(=O)(=O)c2c1ccc1ccccc21`?
B2AR ag: 1; SENP1 FRET inh: -1; NadD inh: -6; ABHD5-PLIN5 inh: 3

Results for COc1ccc(CC(N)c2csc(NC(=O)c3cccc(OC(F)(F)F)c3)n2)cc1 (stereo not drawn) ?
SENP1 FRET inh: -10; NadD inh: 3; ABHD5-PLIN5 inh: 0

Results for CN1C[C@@H]2[C@@H]3C(=O)N(C)C(=O)[C@@H]3[C@](Cc3ccccc3)(C1=O)N2C(=O)c1ccc(Cl)cc1 ?
B2AR ag: 9; SENP1 FRET inh: -36; NadD inh: -3; ABHD5-PLIN5 inh: 4

Results for O=C(c1ccoc1)N1CCN(c2cc(-c3cccc(F)c3)nc3cc(-c4cccc(Cl)c4)nn23)CC1 ?
SENP1 FRET inh: -15; NadD inh: 45*; ABHD5-PLIN5 inh: 1; NadD conf: 6

How did CC(C)CNc1nnnc2c1sc1nc(N3CCOCC3)c3c(c12)CC(C)(C)SC3 do in these assays?
B2AR ag: 0; GRK2 inh: 3; SENP1 FRET inh: -31; NadD inh: 21; ABHD5-PLIN5 inh: 0

How did COc1ccc(/C=C2/Sc3ccc(C(=O)NCCN4CCCCCC4)cc3NC2=O)cc1 do in these assays?
B2AR ag: 20; GRK2 inh: 0; SENP1 FRET inh: -7; NadD inh: 56*; ABHD5-PLIN5 inh: 13; NadD conf: -11

Results for CC(=O)c1cccc(NC(=O)Cn2cnc(S(=O)(=O)N3CCCC3)c2)c1 ?
B2AR ag: -7; GRK2 inh: 0; SENP1 FRET inh: 2; NadD inh: -5; ABHD5-PLIN5 inh: 2

Results for C/C(=N\Nc1nc(-c2cc(C)ccc2C)cs1)c1cc2c(ccc3ccccc32)oc1=O ?
B2AR ag: 8; GRK2 inh: 1; SENP1 FRET inh: -32; NadD inh: 48*; ABHD5-PLIN5 inh: -10; NadD conf: 4

What do the screens show for `O=C(c1cc(Br)ccc1Cl)N1CCN(c2ccccn2)CC1`?
B2AR ag: 7; GRK2 inh: 2; SENP1 FRET inh: 2; NadD inh: 5; ABHD5-PLIN5 inh: 2

How did O=C(COC(=O)c1cc(-c2ccco2)nc2ccccc12)NCc1ccc2c(c1)OCO2 do in these assays?
B2AR ag: -8; GRK2 inh: 0; SENP1 FRET inh: -11; NadD inh: 43*; ABHD5-PLIN5 inh: 1; NadD conf: -4

How did O=C(Nc1ccc2c(c1)OCO2)C1Cc2ccccc2CN1S(=O)(=O)c1cccs1 (stereo not drawn) do in these assays?
B2AR ag: -1; GRK2 inh: 1; SENP1 FRET inh: -7; NadD inh: 31*; ABHD5-PLIN5 inh: -5; NadD conf: -2

How did O=C(CCc1c[nH]c2ccccc12)OCc1cccc([N+](=O)[O-])c1 do in these assays?
B2AR ag: -2; GRK2 inh: 0; SENP1 FRET inh: 1; NadD inh: -16; ABHD5-PLIN5 inh: 0

How did C1=Nc2ccccc2CN1c1ccccc1 do in these assays?
B2AR ag: -4; GRK2 inh: 0; SENP1 FRET inh: 2; NadD inh: -3; ABHD5-PLIN5 inh: 5

Results for CCCNC(=O)Cn1c(=O)/c(=C\c2ccc(-c3cccc([N+](=O)[O-])c3)o2)s/c1=C\C(=O)C(C)(C)C ?
B2AR ag: -18; GRK2 inh: 4; SENP1 FRET inh: -25; NadD inh: 35*; ABHD5-PLIN5 inh: -4; NadD conf: 10

How did Nc1c(Cl)cc(-c2csc(N3CCCC3c3nc4cc(Cl)c(N5CCCCC5)cc4n3CCCO)n2)cc1Cl (stereo not drawn) do in these assays?
B2AR ag: -1; SENP1 FRET inh: 1; NadD inh: 32*; ABHD5-PLIN5 inh: -4; NadD conf: 15

How did Cc1ccc(C(C)C)c(OCC(=O)NNC(=O)CC2OC(=O)c3ccccc32)c1 (stereo not drawn) do in these assays?
B2AR ag: -8; GRK2 inh: 0; SENP1 FRET inh: -1; NadD inh: 10; ABHD5-PLIN5 inh: -9

Results for Cc1cccc(NC(=O)CSc2cc(C)c(C#N)c3nc4ccccc4n23)c1 ?
B2AR ag: 19; GRK2 inh: 2; SENP1 FRET inh: -36; NadD inh: 43*; ABHD5-PLIN5 inh: -3; NadD conf: 2

What do the screens show for `COc1cc(-c2ccc(Nc3ccccc3C(=O)O)c(OC)c2)ccc1Nc1ccccc1C(=O)O`?
B2AR ag: -4; SENP1 FRET inh: -4; NadD inh: 50*; ABHD5-PLIN5 inh: 4; NadD conf: 45

How did O=C(CCCN1C(=O)c2cccc3cccc(c23)C1=O)NC1CCS(=O)(=O)C1 (stereo not drawn) do in these assays?
B2AR ag: -1; GRK2 inh: 0; SENP1 FRET inh: -20; NadD inh: -5; ABHD5-PLIN5 inh: 1

Results for Cc1ccc(NC(=O)CN(C)C2CCCCC2)cc1Cl ?
B2AR ag: 5; GRK2 inh: 0; SENP1 FRET inh: 0; NadD inh: -3; ABHD5-PLIN5 inh: -1

Results for CCCOc1ccc(C(=O)NNC(=S)NC(=O)c2cc(-c3ccccc3)nc3ccccc23)cc1 ?
B2AR ag: 6; GRK2 inh: 4; SENP1 FRET inh: -4; NadD inh: 62*; ABHD5-PLIN5 inh: -7; NadD conf: 13

What do the screens show for `O=[N+]([O-])c1ccc(-c2ccc(/C=N/Nc3nc(N4CCCC4)nc(N4CCCC4)n3)o2)cc1`?
B2AR ag: -25; GRK2 inh: 0; SENP1 FRET inh: -26; NadD inh: 29; ABHD5-PLIN5 inh: -3

Results for COCCCNC(=S)Nc1ccc(S(=O)(=O)Nc2cc(OC)nc(OC)n2)cc1 ?
B2AR ag: 6; GRK2 inh: 17; SENP1 FRET inh: 1; NadD inh: -4; ABHD5-PLIN5 inh: 2

How did Cc1cccc(NC(=O)C2CCN(S(=O)(=O)c3cccc4nsnc34)CC2)n1 do in these assays?
B2AR ag: 8; GRK2 inh: 0; SENP1 FRET inh: 3; NadD inh: 10; ABHD5-PLIN5 inh: -1

Results for Cc1ccc(Cc2cnc(N3C(=N)SC(c4ccccc4)C3=O)s2)cc1 (stereo not drawn) ?
B2AR ag: 4; GRK2 inh: 0; SENP1 FRET inh: -2; NadD inh: 51*; ABHD5-PLIN5 inh: -11; NadD conf: 8

What do the screens show for `Cc1nn(Cc2c(F)c(F)c(F)c(F)c2F)c(C)c1NC(=O)c1ccc(COc2ccccc2Cl)cc1`?
B2AR ag: -2; SENP1 FRET inh: 0; NadD inh: 13; ABHD5-PLIN5 inh: 1

How did CC(Nc1nc(=S)nc(Nc2ccc(F)cc2)[nH]1)c1ccccc1 (stereo not drawn) do in these assays?
B2AR ag: 2; GRK2 inh: 4; SENP1 FRET inh: 1; NadD inh: 31*; ABHD5-PLIN5 inh: -26; NadD conf: 37

Screening results (PubChem)
